The source of these data is ChEMBL document CHEMBL1124832, “Functionalized congener approach for the design of novel muscarinic agents. Synthesis and pharmacological evaluation of N-methyl-N-[4-(1-pyrrolidinyl)-2-butynyl] amides” (J Med Chem, 1990).

Structures are written as SMILES. Some results are limits rather than exact numbers.

Test [1] addresses Muscarinic acetylcholine receptor M3 (Homo sapiens) (UniProt P20309). The experiment in a line: Percent binding affinity at muscarinic acetylcholine receptor M3 from SK-N-SH human neuroblastoma cells in presence of [3H]NMS. The class given is cell-based. The gist of the method: (§1)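 Crude membranes from confluent cells, lysed in 2 mM Tris-HCl (pH 7.1)/1 mM EDTA, homogenized, spun at 50000 g and stored at -70 °C. Membranes (150-300 µg protein) incubated 90 min at 37 °C with 0.5 nM [3H]NMS and 100 µM compound in DMEM-Hepes, then filtered on GF/B. Nonspecific binding taken with 1 µM atropine. Reported as percent displacement; two or three trials in triplicate.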

Test [2] has as its target T1, Muscarinic acetylcholine receptor M4 (Rattus norvegicus) (UniProt P08485).
T1 sequence (whole entry): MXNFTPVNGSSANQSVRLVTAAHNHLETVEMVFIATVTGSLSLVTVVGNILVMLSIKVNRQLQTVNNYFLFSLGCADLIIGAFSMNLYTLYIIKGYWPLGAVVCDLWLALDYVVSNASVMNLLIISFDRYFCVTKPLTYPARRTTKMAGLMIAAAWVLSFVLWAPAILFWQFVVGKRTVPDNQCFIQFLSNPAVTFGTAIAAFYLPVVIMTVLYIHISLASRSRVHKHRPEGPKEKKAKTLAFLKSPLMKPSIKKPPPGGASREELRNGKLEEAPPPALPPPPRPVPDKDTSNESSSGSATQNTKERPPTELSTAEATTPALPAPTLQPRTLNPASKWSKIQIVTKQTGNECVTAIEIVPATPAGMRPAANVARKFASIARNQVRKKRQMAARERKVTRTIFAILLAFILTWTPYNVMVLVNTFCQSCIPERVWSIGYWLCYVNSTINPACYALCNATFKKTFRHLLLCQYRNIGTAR
The experiment in a line: Percent inhibition against muscarinic acetylcholine receptor M4 from NG108-15 cell line. The class given is cell-based. Set-up: concentration or dose not given beside the values. The procedure, abridged:
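NG108-15 cells grown to 90% confluence and preincubated 10 min at 37 °C in 1 mM IBMX in DMEM-Hepes. Compound (100 µM final) and PGE1 (5 µM final) were added for 15 min at 37 °C. cAMP was extracted in 0.1 N HCl for 30 min at room temperature, lyophilized and measured by radioimmunoassay. Reported as percent inhibition versus no-compound control; three trials in triplicate.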

Test [3] deals with T1, Muscarinic acetylcholine receptor M4 (Rattus norvegicus). The experiment in a line: Binding affinity at muscarinic acetylcholine receptor M4 from NG108-15 cell line in presence of [3H]-NMS. Type of test: cell-based. The gist of the method:
as §1

The target in test [4] is Muscarinic acetylcholine receptor M3 (Homo sapiens) (UniProt P20309). The test can be described thus: Percent increase in [3H]myo-inositol at muscarinic acetylcholine receptor M3 from SK-N-SH human neuroblastoma cells. The class given is cell-based. Also noted: concentration or dose not given beside the values. The gist of the method: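 SK-N-SH cells grown in DMEM with 10% newborn calf serum and plated at 100000 cells/well. After 24 h they were labeled overnight with [3H]-myo-inositol (2 µCi/well). Cells were rinsed and preincubated 5 min at 37 °C in 10 mM LiCl DMEM-Hepes, then exposed to 100 µM final compound for 30 min at 37 °C. Reported as percent increase relative to oxotremorine M (100%); two or three trials in triplicate.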
Muscarinic acetylcholine receptor M3 (Homo sapiens), sequence (P20309 whole entry, looked up): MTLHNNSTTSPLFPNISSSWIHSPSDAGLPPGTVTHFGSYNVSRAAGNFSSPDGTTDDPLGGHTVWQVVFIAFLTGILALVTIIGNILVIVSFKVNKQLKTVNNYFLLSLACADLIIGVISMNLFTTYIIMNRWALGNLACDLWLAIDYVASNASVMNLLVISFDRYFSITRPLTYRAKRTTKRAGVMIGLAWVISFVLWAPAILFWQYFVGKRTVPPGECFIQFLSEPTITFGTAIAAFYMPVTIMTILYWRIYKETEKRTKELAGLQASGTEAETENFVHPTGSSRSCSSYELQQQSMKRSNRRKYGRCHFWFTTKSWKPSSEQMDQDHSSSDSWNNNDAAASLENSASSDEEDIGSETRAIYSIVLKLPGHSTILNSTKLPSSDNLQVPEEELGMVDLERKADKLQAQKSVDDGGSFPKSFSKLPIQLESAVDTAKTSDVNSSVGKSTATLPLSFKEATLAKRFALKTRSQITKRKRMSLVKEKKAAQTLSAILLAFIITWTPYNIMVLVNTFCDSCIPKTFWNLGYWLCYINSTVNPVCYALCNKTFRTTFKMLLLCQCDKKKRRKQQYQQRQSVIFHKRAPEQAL

For a further test, the system named is SK-N-SH. The experiment in a line: Percent inhibition of stimulation of PI turnover of Oxotremorine M (100 uM) in SK-N-SH cells at 100 uM. The class given is functional, Homo sapiens.
Test [5] concerns the target Muscarinic acetylcholine receptor. The test can be described thus: Binding affinity was determined using [3H]-NMS for Muscarinic acetylcholine receptor in SK-N-SH neuroblastoma cells. Type of test: cell-based, Homo sapiens. The procedure, abridged: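 SK-N-SH crude membranes from hypotonic lysis (2 mM Tris-HCl pH 7.1, 1 mM EDTA), 50000 g pellets. Competition used varied compound concentrations with 1 nM [3H]NMS in DMEM-Hepes, 60 min at 37°C, then GF/B filtration. Atropine defined nonspecific binding. Ki was obtained by Cheng-Prusoff from the [3H]NMS Kd (saturation, 10 min at 37°C). Means ± SEM of three determinations in duplicate.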

Turning to `CN(CC#CCN1CCCC1)C(=O)CCCCN.O=C(O)C(F)(F)F.O=C(O)C(F)(F)F`, the Affinity is 34.4% in test [1] and 22.4% in test [3]. Moreover, the Activity was 15.8% in test [2] and less than 1% in test [4]. For the same compound, the Inhibition (as a rule, the drop in the measured response relative to a control, in per cent) with SK-N-SH amounted to 44%.

Turning to `CC(=O)NCCC(=O)N(C)CC#CCN1CCCC1.O=C(O)C(=O)O`, the results for the Affinity in test [1] and in test [3] were 67.4% and 67.7%, respectively. In addition, the Activity in test [2] was 10.2%; in test [4] it was less than 1%. In the test with SK-N-SH, this compound returned an Inhibition of 43%.

`CN(CC#CCN1CCCC1)C(=O)CCCCCN.O=C(O)C(F)(F)F.O=C(O)C(F)(F)F`: the figures for the Affinity in test [1] and in test [3] were 55.9% and 37.9%, respectively. Also, the Activity was 14.3% in test [2] and less than 1% in test [4]. Besides, the Inhibition with SK-N-SH came to 47%.

On to `CN(CC#CCN1CCCC1)C(=O)CCCCCCN.O=C(O)C(F)(F)F.O=C(O)C(F)(F)F`, for which the Affinity worked out at 81.9% in test [1] and 72.1% in test [3]. Further, the Activity in test [2] is 3%; in test [4], less than 1%. In test [5], the Ki – broadly, a measure of affinity in units of concentration, obtained from inhibition or displacement – amounted to 6.7 µM.

In the case of `CN(CC#CCN1CCCC1)C(=O)CCN.O=C(O)C(F)(F)F.O=C(O)C(F)(F)F`, the Affinity in test [1] is 18.1%; in test [3] it was 15.1%. Moreover, the results for the Activity in test [2] and in test [4] were 20.8% and less than 1%, respectively. Besides, the Inhibition in the test on SK-N-SH is reported as 20%.

Regarding `CN(CC#CCN1CCCC1)C(=O)CCCCCCCN.O=C(O)C(F)(F)F.O=C(O)C(F)(F)F`, the Affinity in test [1] was found to be 93.7%; in test [3] it was 92.3%. In addition, the Activity in test [2] and in test [4] was less than 1% throughout. The compound further displayed a Ki in test [5] of 1.4 µM.
